Reference: ChEMBL document CHEMBL4725355, “Design, Synthesis, and Preclinical Evaluation of 3-Methyl-6-(5-thiophenyl)-1,3-dihydro-imidazo[4,5-b]pyridin-2-ones as Selective GluN2B Negative Allosteric Modulators for the Treatment of Mood Disorders” (J Med Chem, 2020)

Legend:
[1] = Solubility of compound in phosphate buffer at pH 7 measured after 3 days; type: physicochemical; settings: time 3 day
How it was run: (§1)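 Solubility in aqueous buffer at pH 2 and pH 7, and in simulated gastric and intestinal fluids.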

[2] = Metabolic stability in human liver microsomes assessed as extraction ratio at 1 uM after 5 to 60 mins in presence of NADPH by LC-MS/MS analysis; type: ADME, Microsome; settings: time 5-60 min, read-out: ERH
How it was run: (§2)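 Human and rat liver microsomes, run in duplicate; stability reported as microsomal extraction ratio.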

[3] = molecular target: Voltage-gated inwardly rectifying potassium channel KCNH2 (Homo sapiens, UniProt Q12809); test: Inhibition of human ERG expressed in CHO cells measured after 5 mins by Qpatch method; type: cell-based
How it was run: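 CHO cells stably expressing hERG, whole-cell QPatch. Vehicle applied 5 min, then 0.3, 3.0, 10 and 30 µM in rising order, each concentration applied twice. Current measured after 5 min as the average of 3 voltage pulses; block taken relative to vehicle pretreatment, mean ± SEM.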

[4] = Solubility of compound in 100% polyethylene glycol 400 at 0.5 mg/ml; type: physicochemical
[5] = Displacement of 3-[3H] 1-(azetidin-1-yl)-2-[6-(4-fluoro-3-methyl-phenyl)pyrrolo[3,2-b]pyridin-1-yl]ethanone from GluN1a/GluN2B receptor in rat cortex membranes measured after 2 hrs by liquid scintillation counting method; type: cell membranes
How it was run: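 Rat adult cortex was homogenized in 50 mM Tris pH 7.4, and membranes were washed by centrifugation. Membranes were incubated with the [3H] pyrrolopyridine tracer and test compound for 2 h at room temperature with shaking. Non-specific binding was defined with 10 µM CP-101,606. Bound tracer was separated by filtration on PEI-soaked GF/B filters and counted by liquid scintillation. Ki was obtained from a competition fit using tracer Kd; three independent runs in duplicate.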

[6] = Ex vivo receptor occupancy at GluN2B in Sprague-Dawley rat assessed as 3-[3H] 1-(azetidin-1-yl)-2-[6-(4-fluoro-3-methyl-phenyl)pyrrolo[3,2-b]pyridin-1-yl]-ethanone labelling at 3 mg/kg, po measured after 0.5 hrs by autoradiography; type: functional
How it was run: (§3)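 Rats dosed orally at 3 mg/kg in 20% HP-β-CD; brains taken at 0.5, 2 and 6 h. Ex vivo autoradiography of brain slices with the ³H pyrrolo[3,2-b]pyridine GluN2B tracer. Labelling expressed relative to matching brain areas of vehicle-treated animals; n=2, ± SEM.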

[7] = AUC (infinity) in Sprague-Dawley rat at 0.1 mg/kg, iv or 0.5 mg/kg, po by LC-MS/MS analysis; type: ADME, organism-based; set-up: dose 0.5 mg/kg; settings: in vivo
How it was run: (§4)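 Rat PK with IV and PO dosing, n=3. The usual doses were 0.5 mg/kg IV and 2.5 mg/kg PO in 20% HP-β-CD. One compound was instead given at 0.1 mg/kg IV and 0.5 mg/kg PO.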

[8] = Tmax in Sprague-Dawley rat at 0.1 mg/kg, iv or 0.5 mg/kg, po by LC-MS/MS analysis; type: ADME, organism-based; settings: in vivo
How it was run: (§5)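 Rat PK with doses of 0.1 mg/kg i.v. and 0.5 mg/kg p.o., vehicle 20% HP-β-CD. n=3, values given as mean ± SD.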

[9] = Clearance in Sprague-Dawley rat at 0.1 mg/kg, iv by LC-MS/MS analysis; type: ADME, organism-based; settings: in vivo; how it was run: as §4
[10] = Oral bioavailability in Sprague-Dawley rat at 0.5 mg/kg by LC-MS/MS analysis; type: ADME, organism-based; settings: in vivo
[11] = Solubility of compound in phosphate buffer at pH 2 measured after 3 days; type: physicochemical; settings: time 3 day; how it was run: as §1
[12] = Ex vivo receptor occupancy at GluN2B in Sprague-Dawley rat assessed as 3-[3H] 1-(azetidin-1-yl)-2-[6-(4-fluoro-3-methyl-phenyl)pyrrolo[3,2-b]pyridin-1-yl]-ethanone labelling at 3 mg/kg, po measured after 6 hrs by autoradiography; type: functional; how it was run: as §3
[13] = Metabolic stability in rat liver microsomes assessed as extraction ratio at 1 uM after 5 to 60 mins in presence of NADPH by LC-MS/MS analysis; type: ADME, Microsome; settings: time 5-60 min, read-out: ERH; how it was run: as §2
[14] = Half life in Sprague-Dawley rat at 0.1 mg/kg, iv or 0.5 mg/kg, po by LC-MS/MS analysis; type: ADME, organism-based; settings: in vivo
How it was run: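 Rat PK with 0.1 mg/kg i.v. and 0.5 mg/kg p.o. doses, n=3 ± SD.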

[15] = Efflux ratio of apparent permeability across basolateral to apical side over apical to basolateral side in MDCK-MDR1 cells at 5 uM measured after 60 mins by LC-MS/MS analysis; type: ADME, cell-based, Canis lupus familiaris; settings: dog
How it was run: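 MDCK-MDR1 cells, passages 6-30, seeded at 3.4×10^5 cells/cm² and cultured 3 days. Test compound at 5 µM final (1% DMSO) in HBSS, pH 7.4, applied to the donor side. A→B and B→A runs at 37 °C for 60 min, in duplicate, quantified by LC/MS/MS. Efflux ratio taken as B-A/A-B; monolayer integrity checked by lucifer yellow.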

[16] = Cmax in Sprague-Dawley rat at 0.1 mg/kg, iv or 0.5 mg/kg, po by LC-MS/MS analysis; type: ADME, organism-based; set-up: dose 0.5 mg/kg; settings: in vivo; how it was run: as §4
[17] = Ex vivo receptor occupancy at GluN2B in Sprague-Dawley rat assessed as 3-[3H] 1-(azetidin-1-yl)-2-[6-(4-fluoro-3-methyl-phenyl)pyrrolo[3,2-b]pyridin-1-yl]-ethanone labelling at 3 mg/kg, po measured after 2 hrs by autoradiography; type: functional; how it was run: as §3
[18] = Volume of distribution at steady state in Sprague-Dawley rat at 0.1 mg/kg, iv or 0.5 mg/kg, po by LC-MS/MS analysis; type: ADME, organism-based; settings: in vivo, read-out: Vdss; how it was run: as §5
[19] = Tmax in Sprague-Dawley rat brain at 3 mg/kg, po by LC-MS/MS analysis; type: ADME, organism-based
How it was run: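 Rats dosed orally at 3 mg/kg in 20% HP-β-CD. Brain concentrations were measured over a 6 h time course (0.5, 2, 6 h) alongside ex vivo GluN2B occupancy, n=2.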

[20] = Negative allosteric modulation of human GluN1a/GluN2B receptor expressed in CHO cells assessed as inhibition of glutamate and glycine-induced calcium flux preincubated for 5 mins followed by glutamate and glycine addition and measured after 5 mins by calcium 5 dye based FLIPR assay; type: cell-based
How it was run: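 Tet-On CHO T-Rex cells expressing hGluN1a with GluN2A, 2B, 2C or 2D, plated at 20,000 cells/well and induced 24 h before the assay in the presence of ketamine. Cells loaded 1 h at room temperature with Calcium 5 dye, pH 7.4 HEPES buffer. Compound added 5 min, then glutamate (~EC80) plus 10 µM glycine for 5 min; FLIPR fluorescence normalized to control wells. Three independent runs in duplicate (two for some).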

[21] = Solubility of compound in 20% hydroxypropyl-beta-cyclodextrin at 0.1 mg/ml; type: physicochemical
How it was run: (§6)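 Solubility of the compound assessed in dosing excipients, including 30% SBE-β-CD, 50% PEG-400 and 20% HP-β-CD. The aim was a solution usable for rat dosing; the 20% HP-β-CD formulation was checked for a 0.1 mg/mL solution to support a 0.5 mg/kg dose.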

[22] = Cmax in Sprague-Dawley rat brain at 3 mg/kg, po after 2 hrs by LC-MS/MS analysis; type: ADME, organism-based; set-up: route oral, dose 3 mg/kg, time 2 hrs
How it was run: (§7)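 Oral dose of 3 mg/kg in 20% HP-β-CD to rats. Brain concentration was measured alongside ex vivo GluN2B occupancy over a 6 h time course (0.5, 2 and 6 h), n=2.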

[23] = Cmax in Sprague-Dawley rat brain at 3 mg/kg, po after 6 hrs by LC-MS/MS analysis; type: ADME, organism-based; set-up: route oral, dose 3 mg/kg, time 6 hrs; how it was run: as §7
[24] = Solubility of compound in 30% sulfobutylether-beta-cyclodextrin at 0.5 mg/ml; type: physicochemical; how it was run: as §6

Sequence of Voltage-gated inwardly rectifying potassium channel KCNH2 (Q12809 whole entry): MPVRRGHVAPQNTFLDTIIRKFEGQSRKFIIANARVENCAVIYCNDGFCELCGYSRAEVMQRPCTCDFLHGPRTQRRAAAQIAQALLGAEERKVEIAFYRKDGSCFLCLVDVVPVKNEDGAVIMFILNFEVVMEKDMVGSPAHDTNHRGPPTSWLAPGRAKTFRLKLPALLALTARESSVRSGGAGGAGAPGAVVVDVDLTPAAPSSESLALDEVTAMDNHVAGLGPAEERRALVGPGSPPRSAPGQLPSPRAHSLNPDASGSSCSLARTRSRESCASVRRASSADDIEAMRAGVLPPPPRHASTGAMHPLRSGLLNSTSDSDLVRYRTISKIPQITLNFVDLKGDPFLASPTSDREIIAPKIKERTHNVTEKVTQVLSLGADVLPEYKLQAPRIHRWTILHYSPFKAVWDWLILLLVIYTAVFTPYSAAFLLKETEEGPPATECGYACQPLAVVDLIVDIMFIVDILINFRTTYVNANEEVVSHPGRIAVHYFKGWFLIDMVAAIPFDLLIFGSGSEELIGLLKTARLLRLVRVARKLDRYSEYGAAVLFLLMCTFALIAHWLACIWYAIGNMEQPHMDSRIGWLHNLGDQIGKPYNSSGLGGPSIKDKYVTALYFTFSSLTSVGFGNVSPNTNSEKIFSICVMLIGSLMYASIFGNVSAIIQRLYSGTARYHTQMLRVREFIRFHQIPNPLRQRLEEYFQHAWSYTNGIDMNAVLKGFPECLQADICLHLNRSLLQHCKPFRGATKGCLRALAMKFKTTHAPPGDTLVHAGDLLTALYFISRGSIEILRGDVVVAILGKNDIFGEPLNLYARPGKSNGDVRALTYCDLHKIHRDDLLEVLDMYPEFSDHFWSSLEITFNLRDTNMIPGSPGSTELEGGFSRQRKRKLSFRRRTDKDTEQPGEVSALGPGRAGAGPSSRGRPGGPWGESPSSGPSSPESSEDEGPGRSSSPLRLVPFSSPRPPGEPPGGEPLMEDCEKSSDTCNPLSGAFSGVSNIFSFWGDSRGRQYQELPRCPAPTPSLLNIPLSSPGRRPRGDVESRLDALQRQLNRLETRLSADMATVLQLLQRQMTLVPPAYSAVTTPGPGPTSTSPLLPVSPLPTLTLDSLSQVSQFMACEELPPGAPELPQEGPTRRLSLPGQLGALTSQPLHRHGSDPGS

SMILES: CN(C)C(=O)Cn1c(=O)n(C)c2ncc(-c3ccc(C(F)(F)F)s3)cc21
- solubility at 72 h [1]: < 4 µM
- hepatic extraction ratio at 1 µM [2]: < 0.3
- IC50 [3]: > 10000 nM
- solubility [4]: Insoluble
- Ki [5]: 12 nM
- Occ [6]: 79%
- AUC(0-inf) [7]: 912 ng·h/mL
- Tmax [8]: 1 h
- clearance [9]: 14 mL/min/kg
- bioavailability [10]: 121%
- solubility at 72 h [11]: < 4 µM
- Occ [12]: 77%
- hepatic extraction ratio at 1 µM [13]: < 0.17
- half-life [14]: 1.3 h
- efflux ratio at 1 h, 5 µM [15]: 1.4
- Cmax [16]: 188 ng/mL
- Occ [17]: 80%
- Vd [18]: 1.2 L/kg
- Tmax [19]: 2 h
- IC50 [20]: 29 nM
- solubility [21]: Soluble
- Cmax [22]: 1260 ng/g
- Cmax [23]: 598 ng/g
- solubility [24]: Insoluble
